The results in this text go back to ChEMBL document CHEMBL1122814, “Selective thromboxane synthetase inhibitors. 1. 1-[(Aryloxy)alkyl]-1H-imidazoles” (J Med Chem, 1985).

The target in the first data set is T1, 11-beta-hydroxylase (Cytochrome P450 11B1, mitochondrial) (Rattus norvegicus, UniProt P15393).
T1 sequence (P15393 whole entry): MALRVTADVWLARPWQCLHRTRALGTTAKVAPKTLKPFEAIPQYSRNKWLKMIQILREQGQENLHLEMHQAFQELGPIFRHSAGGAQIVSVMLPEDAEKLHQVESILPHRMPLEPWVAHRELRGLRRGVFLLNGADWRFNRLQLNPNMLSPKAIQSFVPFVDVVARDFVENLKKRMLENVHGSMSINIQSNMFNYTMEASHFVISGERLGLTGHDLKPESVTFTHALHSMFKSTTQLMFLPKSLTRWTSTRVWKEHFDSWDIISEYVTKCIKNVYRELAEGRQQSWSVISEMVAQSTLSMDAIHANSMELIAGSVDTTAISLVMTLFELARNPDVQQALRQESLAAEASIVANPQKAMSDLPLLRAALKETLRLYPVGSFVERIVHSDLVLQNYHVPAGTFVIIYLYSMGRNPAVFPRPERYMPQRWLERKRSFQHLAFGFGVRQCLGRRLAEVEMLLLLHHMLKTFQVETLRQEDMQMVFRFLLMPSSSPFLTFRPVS
The experiment in a line: Inhibition of rat adrenal 11-beta-hydroxylase at 10e-5 M. The conditions noted are these: rat adrenal 11-beta-hydroxylase (adrenal enzyme preparation). The method, boiled down: (§1)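 Washed adrenal mitochondria from three male Charles River rats, used within 30 min. Incubated at 37 °C, pH 7.4 (HEPES/sucrose/MgCl2/KH2PO4/malate) with 50 μM [14C]-11-deoxycorticosterone and test drug, 5-min preincubation then 10 min with mitochondria. Extracted into CH2Cl2. Substrate and corticosterone separated by silica TLC and counted by scintillation.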
One may read the inhibition as the percentage by which the read-out fell short of the control. Lower therefore signals a weak effect. Take `c1ccc(OCCn2ccnc2)cc1`: the inhibition at 0.0001 M came out at 72%.

Another data set concerns the target T2, Cytochrome P450 11B1, mitochondrial (Rattus norvegicus, UniProt P15393).
T2 sequence (P15393 whole entry): T1 sequence (P15393 whole entry)
The experiment in a line: Inhibition of rat adrenal 11-beta-hydroxylase.
Details: not given
The method, boiled down:
as §1
One may read the IC50 as the concentration needed to halve the response being measured. A higher IC50 goes with a need for much substance. In turn, `CC(C)c1[nH]c2ccccc2c1Cn1ccnc1` yielded an IC50 of 2000 nM.
For `NC(=O)c1ccc(OCCn2ccnc2)cc1`, inhibition was half-maximal at 10000 nM (IC50).
Still for that read-out and setting: the figure for `O=C(O)c1cccc(OCCn2ccnc2)c1` is above 100000 nM; for `O=C(O)COc1ccc(OCCn2ccnc2)cc1` it is above 100000 nM.
Still for that read-out and setting: in the case of `NC(=O)COc1ccc(OCCn2ccnc2)cc1` it was above 100000 nM.
The same measure, in the same setting: the figure for `O=C(O)c1ccc(OCCn2ccnc2)cc1` [DAZOXIBEN] is above 100000 nM.

In another data set the target is T3, Thromboxane-A synthase (Homo sapiens, UniProt P24557).
T3 sequence (P24557 whole entry): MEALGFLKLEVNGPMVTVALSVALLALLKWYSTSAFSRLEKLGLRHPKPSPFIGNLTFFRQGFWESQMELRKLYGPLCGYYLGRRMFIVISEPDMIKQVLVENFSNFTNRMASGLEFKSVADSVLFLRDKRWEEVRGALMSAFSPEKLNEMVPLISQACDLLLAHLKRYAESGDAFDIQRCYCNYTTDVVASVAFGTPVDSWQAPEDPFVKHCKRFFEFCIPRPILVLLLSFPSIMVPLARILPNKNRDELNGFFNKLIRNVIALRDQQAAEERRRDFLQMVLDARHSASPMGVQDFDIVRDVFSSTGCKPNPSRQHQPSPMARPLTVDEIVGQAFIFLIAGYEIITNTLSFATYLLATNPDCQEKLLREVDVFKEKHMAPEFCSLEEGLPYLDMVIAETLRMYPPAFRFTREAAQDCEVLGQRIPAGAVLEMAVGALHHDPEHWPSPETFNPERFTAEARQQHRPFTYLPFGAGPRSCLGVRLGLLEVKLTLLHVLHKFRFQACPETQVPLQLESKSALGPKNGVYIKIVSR
The experiment in a line: Inhibitory activity against thromboxane A2 synthetase.
Details: not given
The method in brief: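 Human platelet microsomes, cyclooxygenase inactivated with 30 μM indomethacin (30 min, 0 °C). Compound preincubated 2 min on ice, pH 7.8 phosphate. Then 1 min on ice with freshly made PGH2 (from 0.1 mM arachidonic acid and ram seminal vesicle microsomes). Stopped with EtOH. TxB2 measured by RIA in triplicate; dose-response curves over several concentrations.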
Turning to `N#Cc1cccc(OCCn2ccnc2)c1`, the half-maximal inhibitory concentration (IC50) worked out at 3500 nM.
The same measure, in the same setting: in the case of `CC(C)c1[nH]c2ccccc2c1Cn1ccnc1` it was 15 nM; in that of `c1ccc(OCCn2ccnc2)cc1`, 660 nM; in that of `O=C(O)Cc1ccccc1OCCn1ccnc1`, above 10000 nM.
Regarding `CN(C)C(=O)c1ccc(OCCn2ccnc2)cc1`, the IC50 was determined as 1100 nM.
Take `CNC(=O)c1ccc(OCCn2ccnc2)cc1`: 860 nM corresponded to half-maximal inhibition (IC50).
Take `NC(=O)c1ccc(OCCn2ccnc2)cc1`: the IC50 turned out to be 56 nM.
The same measure, in the same setting: the figure for `CCOC(=O)c1ccc(OCCCn2ccnc2)cc1` is 3000 nM; for `O=C(O)Cc1ccc(OCCn2ccnc2)cc1` it is 32 nM.
Same read-out and setting: in the case of `CCOC(=O)COc1ccc(OCCn2ccnc2)cc1` it was 610 nM.
Still for that read-out and setting: in the case of `N#Cc1ccc(OCCn2ccnc2)cc1` it was 13000 nM; in that of `NC(=O)Nc1ccc(OCCn2ccnc2)cc1`, 840 nM.
Turning to `NC(=O)c1ccccc1OCCn1ccnc1`, the IC50 was 22000 nM.
On the same count and under the same terms, the figure for `O=C(O)c1cccc(OCCn2ccnc2)c1` is 530 nM.
`O=C(O)c1ccccc1OCCn1ccnc1` had an IC50 above 10000 nM.
As for `c1cn(CCOc2ccc(-c3nnn[nH]3)cc2)cn1`, 15 nM corresponded to half-maximal inhibition (IC50).
`Nc1ccc(OCCn2ccnc2)cc1` had a 50% inhibitory concentration (IC50) above 50000 nM.
Molecule `CC(=O)Nc1ccc(OCCn2ccnc2)cc1` showed an IC50 of 4000 nM.
`O=C(O)c1ccc(OCCCn2ccnc2)cc1` gave a half-inhibitory concentration (IC50) of 27 nM.
On the same count and under the same terms, the figure for `CCOC(=O)c1ccccc1OCCn1ccnc1` is 4400 nM.
Turning to `CCOC(=O)Cc1ccccc1OCCn1ccnc1`, the IC50 turned out to be 2000 nM.
Molecule `O=C(NC(=O)c1ccc(OCCn2ccnc2)cc1)c1ccccc1` came in with a 50% inhibitory concentration (IC50) of 180 nM.
`O=C(O)COc1ccc(OCCn2ccnc2)cc1` had an IC50 of 95 nM.
Molecule `O=[N+]([O-])c1ccc(OCCn2ccnc2)cc1` showed an IC50 above 50000 nM.
On the same count and under the same terms, in the case of `CCOC(=O)Cc1ccc(OCCn2ccnc2)cc1` it was 2900 nM; in that of `NS(=O)(=O)c1ccc(OCCn2ccnc2)cc1`, above 50000 nM; in that of `NC(=O)Cc1ccc(OCCn2ccnc2)cc1`, 1800 nM.
`CC(=O)NC(=O)c1ccc(OCCn2ccnc2)cc1`: the midpoint of inhibition, the IC50, lay at 630 nM.
Still for that read-out and setting: in the case of `NC(=O)COc1ccc(OCCn2ccnc2)cc1` it was 850 nM; in that of `c1c[nH]cn1` [IMIDAZOLE], 670000 nM; in that of `COc1ccc2c(c1)c(CC(=O)O)c(C)n2C(=O)c1ccc(Cl)cc1` [INDOMETHACIN], above 100000 nM.
